Data as given in ChEMBL document CHEMBL4257542, “Design, synthesis, and evaluation of bitopic arylpiperazine-phthalimides as selective dopamine D3 receptor agonists” (Medchemcomm, 2018).
Several values for one entry are separate records, joined by “and”; a condition that tells them apart may be missing. Equal entries are not always repeated.

Experiments:
D(2) dopamine receptor [1] = molecular target: T1, D(2) dopamine receptor (Homo sapiens, UniProt P14416); assay: Displacement of [3H]-sulpiride from human D2 receptor expressed in HEK293 cells at 30 uM after 150 mins by liquid scintillation counting method relative to control; type: cell-based
Procedure, shortened: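 HEK 293 cells transiently transfected with D2R plasmid, kept in serum-free MEM for 4 h and then serum-containing MEM for 24 h, seeded and left overnight. Whole cells were incubated with 2.2 nM [3H]-sulpiride plus test compound for 150 min at 4 °C, rinsed with ice-cold MEM, and lysed in 1% SDS. Bound radioactivity was read by liquid scintillation counting.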

D(2) dopamine receptor [2] = molecular target: T1, D(2) dopamine receptor; assay: Displacement of [3H]-sulpiride from human D2 receptor expressed in HEK293 cells at 100 nM after 150 mins by liquid scintillation counting method relative to control; type: cell-based
D(2) dopamine receptor [3] = molecular target: T1, D(2) dopamine receptor; assay: Displacement of [3H]-sulpiride from human D2 receptor expressed in HEK293 cells after 150 mins by liquid scintillation counting method; type: cell-based
Procedure, shortened: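 HEK 293 cells transfected with D2R plasmid, cultured in MEM without then with fetal bovine serum (4 h, 24 h). Seeded overnight, then intact cells incubated with [3H]-sulpiride (2.2 nM) plus compounds for 150 min at 4 °C. Cells were rinsed in ice-cold MEM, lysed in 1% SDS, and counted by liquid scintillation. IC50 from nonlinear dose-response fit; Ki by Cheng-Prusoff.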

Homo sapiens = species: Homo sapiens; assay: Selectivity ratio of Ki for human D2 receptor expressed in HEK293 cells to Ki for human D3 receptor expressed in HEK293 cells; type: cell-based
D(3) dopamine receptor [4] = molecular target: T2, D(3) dopamine receptor (Homo sapiens, UniProt P35462); assay: Agonist activity at human D3 receptor expressed in HEK293 cells assessed as inhibition of forskolin-induced cAMP accumulation after 4 hrs by luciferase reporter gene assay; type: functional, cell-based
D(3) dopamine receptor [5] = molecular target: T2, D(3) dopamine receptor; assay: Potency index, ratio of quinpirole EC50 to compound EC50 for agonist activity at human D3 receptor expressed in HEK293 cells; type: functional, cell-based
D(3) dopamine receptor [6] = molecular target: T2, D(3) dopamine receptor; assay: Displacement of [3H]-sulpiride from human D3 receptor expressed in HEK293 cells after 150 mins by liquid scintillation counting method; type: cell-based
D(3) dopamine receptor [7] = molecular target: T2, D(3) dopamine receptor; assay: Potency index, ratio of N-(4-(4-(2,4-dichlorophenyl)piperazin-1-yl)butyl)-1H-indole-2-carboxamide hydrochloride Ki to compound Ki for displacement of [3H]-sulpiride from human D3 receptor expressed in HEK293 cells; type: cell-based

T2 sequence (P35462 whole entry): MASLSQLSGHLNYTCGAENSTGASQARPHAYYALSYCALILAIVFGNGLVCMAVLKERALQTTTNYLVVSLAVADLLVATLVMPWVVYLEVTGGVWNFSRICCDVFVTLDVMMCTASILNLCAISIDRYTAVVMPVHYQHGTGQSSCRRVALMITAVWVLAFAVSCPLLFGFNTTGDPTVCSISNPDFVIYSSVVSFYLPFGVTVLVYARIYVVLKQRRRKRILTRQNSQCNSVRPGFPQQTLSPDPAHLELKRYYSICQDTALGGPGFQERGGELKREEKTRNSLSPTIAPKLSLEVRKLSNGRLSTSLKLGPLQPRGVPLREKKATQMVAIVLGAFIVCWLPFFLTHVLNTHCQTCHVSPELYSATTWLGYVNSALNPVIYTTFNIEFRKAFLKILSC
T1 sequence (P14416 whole entry): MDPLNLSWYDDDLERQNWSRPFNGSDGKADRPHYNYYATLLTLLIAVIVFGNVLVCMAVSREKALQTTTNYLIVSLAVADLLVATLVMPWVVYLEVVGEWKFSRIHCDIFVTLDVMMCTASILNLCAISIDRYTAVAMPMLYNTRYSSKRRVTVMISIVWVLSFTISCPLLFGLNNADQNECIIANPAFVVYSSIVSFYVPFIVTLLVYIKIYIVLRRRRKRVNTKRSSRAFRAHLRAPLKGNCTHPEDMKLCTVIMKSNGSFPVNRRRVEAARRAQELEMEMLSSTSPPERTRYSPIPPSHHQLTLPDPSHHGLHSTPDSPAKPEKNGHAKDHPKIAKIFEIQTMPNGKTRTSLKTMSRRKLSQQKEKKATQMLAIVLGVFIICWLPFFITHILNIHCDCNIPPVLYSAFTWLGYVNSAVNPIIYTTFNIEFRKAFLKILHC

In the case of `O=C(NCCCCN1CCN(c2ccc(Cl)cc2Cl)CC1)c1cc2ccccc2[nH]1`, the inhibition (D(2) dopamine receptor [1]) is reported as less than 50%, the inhibition (D(2) dopamine receptor [2]) is reported as 22.7% and the Ki (D(2) dopamine receptor [3]) is reported as greater than 23900 nM.
`O=C1c2ccccc2C(=O)N1CCCCN1CCN(c2cccc(Cl)c2)CC1` showed an inhibition (D(2) dopamine receptor [2]) of 64.8%.
For `O=C1c2ccccc2C(=O)N1CCCCN1CCN(c2ccc(F)cc2F)CC1`, the inhibition (D(2) dopamine receptor [2]) was 4.8%.
In the case of `O=C1c2ccccc2C(=O)N1CCCCN1CCN(c2ccc(Cl)cc2F)CC1`, the inhibition (D(2) dopamine receptor [2]) is reported as 2.8%.
Molecule `O=C(CCCCN1CCN(c2ccccc2F)CC1)Nc1nc2ccccc2s1` has a Ratio Ki (Homo sapiens) of 45.
`COc1ccccc1C1CCN(CCCCN2C(=O)c3ccccc3C2=O)CC1` gave an inhibition (D(2) dopamine receptor [2]) of 92.2%.
`O=C1c2ccccc2C(=O)N1CCCCN1CCN(c2cccc(C(F)(F)F)c2)CC1` was tested, and the inhibition (D(2) dopamine receptor [2]) was 37.9% and 44%.
`O=C(CCCCN1CCN(c2ccc(Cl)cc2Cl)CC1)Nc1nc2ccccc2s1` was tested, and the Ratio Ki (Homo sapiens) was 63.8.
With `O=C1c2ccccc2C(=O)N1CCCCN1CCN(c2ccc(F)cc2)CC1` the inhibition (D(2) dopamine receptor [2]) was -6.3%.
For `O=C(NCCCCN1CCN(c2cccc(Cl)c2Cl)CC1)c1cc2ccccc2[nH]1`, the EC50 (D(3) dopamine receptor [4]) was 0.026 nM.
Molecule `O=C1c2ccccc2C(=O)N1CCCCN1CCN(c2cc(C(F)(F)F)ccc2F)CC1` has an inhibition (D(2) dopamine receptor [2]) of -4.7%.
For `O=C1c2ccccc2C(=O)N1CCCCN1CCN(c2ccccc2F)CC1`, the inhibition (D(2) dopamine receptor [2]) was 31.8%.
Molecule `O=C1c2ccccc2C(=O)N1CCCCN1CCN(c2cccc(F)c2F)CC1` has a Ratio Ki (Homo sapiens) of 112, a Ratio EC50 (D(3) dopamine receptor [5]) of 199 to 200 and a Ki (D(3) dopamine receptor [6]) of 19.3 nM. It also gave an EC50 (D(3) dopamine receptor [4]) of 0.00048 nM, an inhibition (D(2) dopamine receptor [2]) of 17.7% and a Ki (D(2) dopamine receptor [3]) of 2160 nM. The Ratio Ki (D(3) dopamine receptor [7]) was 21.
Molecule `O=C1c2ccccc2C(=O)N1CCCCN1CCN(c2cccc(Cl)c2Cl)CC1` has an inhibition (D(2) dopamine receptor [2]) of 70.3%.
`CCN1CCCC1CNC(=O)c1cc(S(N)(=O)=O)ccc1OC` (configuration not stated) showed an inhibition (D(2) dopamine receptor [2]) of 92.2%.
`O=C1c2ccccc2C(=O)N1CCCCN1CCN(c2c(F)cccc2F)CC1` was tested, and the inhibition (D(2) dopamine receptor [2]) was 10.3%.
For `O=C1c2ccccc2C(=O)N1CCCCN1CCC(n2c(=O)[nH]c3cc(Cl)ccc32)CC1`, the inhibition (D(2) dopamine receptor [2]) was 56.1%.
For `O=C1c2ccccc2C(=O)N1CCCCN1CCN(c2ccc(Cl)cc2Cl)CC1`, the inhibition (D(2) dopamine receptor [2]) was 30.2%.
`O=C1c2ccccc2C(=O)N1CCCCN1CCN(c2ccccc2Cl)CC1` was tested, and the inhibition (D(2) dopamine receptor [2]) was 28.7%.
